Assay results published in PMC6218153 (Journal of Alzheimer's Disease Reports, 2018).
Marks after values point to notes of the source that are not given here. Where no end group is shown, it is not given here.

How the values were obtained:
[1] = Metabolic stability in human brain homogenate; format: in vitro ADME
Outline: (§1)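 Test compound (100 μM stock in methanol) added to 1 μM final in plasma or brain homogenate (1:3 brain:PBS, w/v) and incubated at room temperature. Sampled at 15 and 30 min and 1, 2 and 4 h; time-zero samples pre-quenched with methanol. Proteins were methanol-precipitated; supernatant evaporated, reconstituted in 0.1% formic acid and analysed by LC/MS/MS. Duplicates per time point; results expressed as % of time 0.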

[2] = Metabolic stability in human plasma; format: in vitro ADME
Outline: as §1

[3] = Metabolic stability in mouse brain homogenate; format: in vitro ADME
Outline: as §1

[4] = Metabolic stability in mouse plasma; format: in vitro ADME
Outline: as §1

[5] = PK study in plasma and CSF after single IV, SC or IN dose; format: in vivo, rat
Outline: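 Cannulated rats (jugular vein, intracisternal; n = 6/route) received a single dose in PBS: IV or SC ~11 mg/kg over 1 min, or IN ~5.5 mg/kg, 10 μL per nostril at 6-min intervals over 18 min. K2EDTA plasma was taken pre-dose to 165 min and CSF pre-dose to 150/180 min. LC/MS/MS (ESI+, 1007.55 > 876.35) with noncompartmental PK; CL = Dose/AUC. CSF ratio = dose-normalised CSF AUC relative to IV.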

DEEEDEEL [P8, DEEEDEEL]
half-life ([1]; human brain homogenate, 1μM P8, room temperature): 2 h | remaining at 2 h, 1 μM ([1]; human, brain homogenate): 51.4% | half-life [2]: > 2 h | remaining at 2 h, 1 μM [2]: 63.1% | remaining at 2 h, 1 μM [3]: 49.2% | half-life [4]: > 4 h | remaining at 2 h, 1 μM [4]: 100% | P8 concentration in plasma ([5]; IN 5.5 mg/kg single dose, 5 min, Rat 1): 137 ng/mL | P8 concentration in plasma ([5]; IN 5.5 mg/kg single dose, 5 min, Rat 2): 262 ng/mL | P8 concentration in plasma ([5]; IN 5.5 mg/kg single dose, 5 min, Rat 3): 191 ng/mL | P8 concentration in CSF ([5]; IN 5.5 mg/kg single dose, 10 min, Rat 2): 3.09 ng/mL | P8 concentration in CSF ([5]; IN 5.5 mg/kg single dose, 10 min, Rat 3): 32.8 ng/mL | P8 concentration in plasma ([5]; IN 5.5 mg/kg single dose, 15 min, Rat 1): 102 ng/mL | P8 concentration in plasma ([5]; IN 5.5 mg/kg single dose, 15 min, Rat 2): 234 ng/mL | P8 concentration in plasma ([5]; IN 5.5 mg/kg single dose, 15 min, Rat 3): 150 ng/mL | P8 concentration in plasma ([5]; IN 5.5 mg/kg single dose, 25 min, Rat 1): 60.8 ng/mL | P8 concentration in plasma ([5]; IN 5.5 mg/kg single dose, 25 min, Rat 2): 123^b ng/mL | P8 concentration in plasma ([5]; IN 5.5 mg/kg single dose, 25 min, Rat 3): 90.6 ng/mL | P8 concentration in CSF ([5]; IN 5.5 mg/kg single dose, 30 min, Rat 2): 1.03 ng/mL | P8 concentration in CSF ([5]; IN 5.5 mg/kg single dose, 30 min, Rat 3): 1.95 ng/mL | P8 concentration in plasma ([5]; IN 5.5 mg/kg single dose, 35 min, Rat 1): 53.7 ng/mL | P8 concentration in plasma ([5]; IN 5.5 mg/kg single dose, 35 min, Rat 2): 85.9 ng/mL | P8 concentration in plasma ([5]; IN 5.5 mg/kg single dose, 35 min, Rat 3): 66.0 ng/mL | P8 concentration in plasma ([5]; IN 5.5 mg/kg single dose, 50 min, Rat 1): 66.1 ng/mL | P8 concentration in plasma ([5]; IN 5.5 mg/kg single dose, 50 min, Rat 2): 67.7 ng/mL | P8 concentration in plasma ([5]; IN 5.5 mg/kg single dose, 50 min, Rat 3): 45.1 ng/mL | P8 concentration in CSF ([5]; IN 5.5 mg/kg single dose, 60 min, Rat 1): 1.18 ng/mL | P8 concentration in CSF ([5]; IN 5.5 mg/kg single dose, 60 min, Rat 2): 0.632 ng/mL | P8 concentration in CSF ([5]; IN 5.5 mg/kg single dose, 60 min, Rat 3): 1.28 ng/mL | P8 concentration in plasma ([5]; IN 5.5 mg/kg single dose, 70 min, Rat 1): 37.6 ng/mL | P8 concentration in plasma ([5]; IN 5.5 mg/kg single dose, 70 min, Rat 2): 55.3 ng/mL | P8 concentration in plasma ([5]; IN 5.5 mg/kg single dose, 70 min, Rat 3): 32.1 ng/mL | P8 concentration in plasma ([5]; IN 5.5 mg/kg single dose, 90 min, Rat 1): 32.2 ng/mL | P8 concentration in plasma ([5]; IN 5.5 mg/kg single dose, 90 min, Rat 2): 42.8 ng/mL | P8 concentration in plasma ([5]; IN 5.5 mg/kg single dose, 90 min, Rat 3): 20.7 ng/mL | P8 concentration in CSF ([5]; IN 5.5 mg/kg single dose, 100 min, Rat 1): 0.537 ng/mL | P8 concentration in CSF ([5]; IN 5.5 mg/kg single dose, 100 min, Rat 2): 2.39 ng/mL | P8 concentration in CSF ([5]; IN 5.5 mg/kg single dose, 100 min, Rat 3): 0.532 ng/mL | P8 concentration in plasma ([5]; IN 5.5 mg/kg single dose, 110 min, Rat 1): 26.0 ng/mL | P8 concentration in plasma ([5]; IN 5.5 mg/kg single dose, 110 min, Rat 2): 27.0 ng/mL | P8 concentration in plasma ([5]; IN 5.5 mg/kg single dose, 110 min, Rat 3): 13.9 ng/mL | P8 concentration in plasma ([5]; IN 5.5 mg/kg single dose, 130 min, Rat 1): 33.2 ng/mL | P8 concentration in plasma ([5]; IN 5.5 mg/kg single dose, 130 min, Rat 2): 15.0 ng/mL | P8 concentration in plasma ([5]; IN 5.5 mg/kg single dose, 130 min, Rat 3): 14.3 ng/mL | P8 concentration in CSF ([5]; IN 5.5 mg/kg single dose, 150 min, Rat 1): 0.581 ng/mL | P8 concentration in CSF ([5]; IN 5.5 mg/kg single dose, 150 min, Rat 3): 1.16 ng/mL | P8 concentration in plasma ([5]; IN 5.5 mg/kg single dose, 165 min, Rat 1): 32.7 ng/mL | P8 concentration in plasma ([5]; IN 5.5 mg/kg single dose, 165 min, Rat 2): 14.9 ng/mL | P8 concentration in plasma ([5]; IN 5.5 mg/kg single dose, 165 min, Rat 3): 17.1 ng/mL | P8 concentration in plasma ([5]; IV 11.0 mg/kg single dose, 5 min, Rat 1): 102,000 ng/mL | P8 concentration in plasma ([5]; IV 11.0 mg/kg single dose, 5 min, Rat 2): 45,300 ng/mL | P8 concentration in plasma ([5]; IV 11.0 mg/kg single dose, 5 min, Rat 3): 43,600 ng/mL | P8 concentration in CSF ([5]; IV 11.0 mg/kg single dose, 10 min, Rat 2): 50.1^c ng/mL | P8 concentration in CSF ([5]; IV 11.0 mg/kg single dose, 10 min, Rat 3): 85.7^c ng/mL | P8 concentration in plasma ([5]; IV 11.0 mg/kg single dose, 15 min, Rat 2): 12,600 ng/mL | P8 concentration in plasma ([5]; IV 11.0 mg/kg single dose, 15 min, Rat 3): 8,460 ng/mL | P8 concentration in plasma ([5]; IV 11.0 mg/kg single dose, 25 min, Rat 1): 4,250 ng/mL | P8 concentration in plasma ([5]; IV 11.0 mg/kg single dose, 25 min, Rat 2): 5,650 ng/mL | P8 concentration in plasma ([5]; IV 11.0 mg/kg single dose, 25 min, Rat 3): 3,230 ng/mL | P8 concentration in CSF ([5]; IV 11.0 mg/kg single dose, 30 min, Rat 1): 42.5 ng/mL | P8 concentration in CSF ([5]; IV 11.0 mg/kg single dose, 30 min, Rat 2): 48.2^c ng/mL | P8 concentration in CSF ([5]; IV 11.0 mg/kg single dose, 30 min, Rat 3): 39.3 ng/mL | P8 concentration in plasma ([5]; IV 11.0 mg/kg single dose, 35 min, Rat 1): 2,160 ng/mL | P8 concentration in plasma ([5]; IV 11.0 mg/kg single dose, 35 min, Rat 2): 2,710 ng/mL | P8 concentration in plasma ([5]; IV 11.0 mg/kg single dose, 35 min, Rat 3): 1,770 ng/mL | P8 concentration in plasma ([5]; IV 11.0 mg/kg single dose, 50 min, Rat 1): 878 ng/mL | P8 concentration in plasma ([5]; IV 11.0 mg/kg single dose, 50 min, Rat 2): 1,190 ng/mL | P8 concentration in plasma ([5]; IV 11.0 mg/kg single dose, 50 min, Rat 3): 713 ng/mL | P8 concentration in CSF ([5]; IV 11.0 mg/kg single dose, 60 min, Rat 1): 22.8 ng/mL | P8 concentration in CSF ([5]; IV 11.0 mg/kg single dose, 60 min, Rat 2): 17.8 ng/mL | P8 concentration in CSF ([5]; IV 11.0 mg/kg single dose, 60 min, Rat 3): 16.9 ng/mL | P8 concentration in plasma ([5]; IV 11.0 mg/kg single dose, 70 min, Rat 1): 392 ng/mL | P8 concentration in plasma ([5]; IV 11.0 mg/kg single dose, 70 min, Rat 2): 313 ng/mL | P8 concentration in plasma ([5]; IV 11.0 mg/kg single dose, 70 min, Rat 3): 199 ng/mL | P8 concentration in CSF ([5]; IV 11.0 mg/kg single dose, 100 min, Rat 1): 10.7 ng/mL | P8 concentration in CSF ([5]; IV 11.0 mg/kg single dose, 100 min, Rat 2): 8.69 ng/mL | P8 concentration in CSF ([5]; IV 11.0 mg/kg single dose, 100 min, Rat 3): 4.08 ng/mL
